The text below walks through data of ChEMBL document CHEMBL2010782, “Combination of a Beta adrenoceptor modulator and a norepinephrine-serotonin uptake inhibitor for the treatment of obesity” (ACS Med Chem Lett, 2011).

By EC50 is commonly meant the concentration giving half of the maximal effect. In general, Ki refers to a dissociation constant, usually derived from enzyme kinetics or from competition with a known ligand. High values mean lower affinity, low ones higher affinity. By Emax is commonly meant the maximal effect, on the per cent scale that the assay sets. For orientation: Tmax means the time from dosing to the highest level.

In series [1] the target is Beta-3 adrenergic receptor (Rattus norvegicus, UniProt P26255). The series can be described thus: Agonist activity at rat adrenergic beta3 receptor expressed in DHB-11 CHO cells assessed as cAMP accumulation after 20 mins by scintillation proximity assay. It is filed as functional, cell-based. On the technique in general: Cyclic AMP is a second messenger, typically raised through Gs and lowered through Gi signalling.

The target of series [2] is T1, Beta-3 adrenergic receptor (Homo sapiens, UniProt P13945). In words: Agonist activity at human adrenergic beta3 receptor expressed in DHB-11 CHO cells assessed as cAMP accumulation after 20 mins by scintillation proximity assay. The series is classed as functional, cell-based.
Target sequence in this assay (P13945 whole entry): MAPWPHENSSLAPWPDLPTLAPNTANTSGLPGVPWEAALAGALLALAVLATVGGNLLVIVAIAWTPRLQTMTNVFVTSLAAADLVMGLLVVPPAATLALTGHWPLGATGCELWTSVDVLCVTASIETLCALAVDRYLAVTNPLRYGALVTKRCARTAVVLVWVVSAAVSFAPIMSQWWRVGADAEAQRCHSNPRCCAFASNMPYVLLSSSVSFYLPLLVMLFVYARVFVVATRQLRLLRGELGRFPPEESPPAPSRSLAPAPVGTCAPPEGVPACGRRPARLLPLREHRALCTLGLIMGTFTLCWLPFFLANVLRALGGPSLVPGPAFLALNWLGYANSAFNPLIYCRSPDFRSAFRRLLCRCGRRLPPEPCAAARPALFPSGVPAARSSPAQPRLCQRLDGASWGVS
Series [3] deals with T2, Beta-2 adrenergic receptor (Homo sapiens, UniProt P07550). The series can be described thus: Agonist activity at human adrenergic beta2 receptor expressed in DHB-11 CHO cells assessed as cAMP accumulation after 20 mins by scintillation proximity assay. It is filed as functional, cell-based.
Target sequence in this assay (P07550 whole entry): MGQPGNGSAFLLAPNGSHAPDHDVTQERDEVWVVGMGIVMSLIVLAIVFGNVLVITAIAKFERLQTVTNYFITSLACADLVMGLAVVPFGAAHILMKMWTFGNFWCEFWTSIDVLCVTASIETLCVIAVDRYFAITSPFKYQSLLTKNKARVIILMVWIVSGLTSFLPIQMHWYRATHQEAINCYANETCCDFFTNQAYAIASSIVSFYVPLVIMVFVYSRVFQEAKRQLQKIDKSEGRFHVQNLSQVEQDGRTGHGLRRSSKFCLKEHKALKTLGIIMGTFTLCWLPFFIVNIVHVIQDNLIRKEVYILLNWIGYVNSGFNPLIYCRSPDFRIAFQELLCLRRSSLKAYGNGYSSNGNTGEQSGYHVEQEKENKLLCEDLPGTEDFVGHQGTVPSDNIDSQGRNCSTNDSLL
The target of series [4] is T3, Beta-1 adrenergic receptor (Homo sapiens, UniProt P08588). In words: Agonist activity at human adrenergic beta1 receptor expressed in DHB-11 CHO cells assessed as cAMP accumulation after 20 mins by scintillation proximity assay. The series is classed as functional, cell-based.
Target sequence in this assay (P08588 whole entry): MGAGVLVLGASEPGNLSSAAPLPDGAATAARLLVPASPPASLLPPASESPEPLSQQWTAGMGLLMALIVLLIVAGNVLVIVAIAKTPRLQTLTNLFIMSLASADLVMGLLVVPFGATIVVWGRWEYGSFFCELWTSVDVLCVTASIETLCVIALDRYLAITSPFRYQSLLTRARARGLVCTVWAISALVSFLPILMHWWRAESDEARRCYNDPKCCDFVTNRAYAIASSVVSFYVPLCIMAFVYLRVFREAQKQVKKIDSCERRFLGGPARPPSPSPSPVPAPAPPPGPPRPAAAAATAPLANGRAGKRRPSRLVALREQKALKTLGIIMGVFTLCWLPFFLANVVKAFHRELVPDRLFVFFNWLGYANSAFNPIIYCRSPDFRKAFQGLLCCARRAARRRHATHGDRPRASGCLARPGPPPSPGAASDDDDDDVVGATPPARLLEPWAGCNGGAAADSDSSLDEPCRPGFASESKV
Series [5] deals with T3, Beta-1 adrenergic receptor. The series can be described thus: Displacement of [125I]Iodocyanopindolol from human adrenergic beta1 receptor expressed in insect sf9 cells by scintillation counting. A general note: Loss of bound radioactivity is the signal in a displacement assay; it reports binding, not function.
Target sequence in this assay (P08588 whole entry): as above
Series [6] addresses T2, Beta-2 adrenergic receptor. In words: Displacement of [125I]Iodocyanopindolol from human adrenergic beta2 receptor expressed in insect sf9 cells by scintillation counting.
Target sequence in this assay (P07550 whole entry): as the sequence (P07550 whole entry) above
Series [7] deals with T1, Beta-3 adrenergic receptor. In words: Agonist activity at human adrenergic beta3 receptor expressed in DHB-11 CHO cells assessed as cAMP accumulation after 20 mins by scintillation proximity assay relative to isoproterenol. The series is classed as functional, cell-based.
Target sequence in this assay (P13945 whole entry, looked up): as the sequence (P13945 whole entry) above
Series [8] deals with Beta-3 adrenergic receptor (Rattus norvegicus) (UniProt P26255). In words: Agonist activity at rat adrenergic beta3 receptor expressed in DHB-11 CHO cells assessed as cAMP accumulation after 20 mins by scintillation proximity assay relative to isoproterenol. The series is classed as functional, cell-based.
The subject of series [9] is Rattus norvegicus. The series can be described thus: Antiobesity activity in po dosed Long-Evans rat assessed as increase in energy expenditure measured after 4 hrs by indirect calorimetry analysis relative to control. The series is classed as functional, organism-based. The method, boiled down:
(§1)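 Male Long–Evans rats with diet-induced obesity on a caloric dense diet received single oral doses of 3 or 10 mg/kg, with vehicle-treated rats as controls. Respiratory quotient (lipid utilization) and energy expenditure were followed by indirect calorimetry for about 4 h. Groups were compared by ANOVA with SNK post hoc test, p < 0.05.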

The target of series [10] is T2, Beta-2 adrenergic receptor. In words: Agonist activity at human adrenergic beta2 receptor expressed in DHB-11 CHO cells assessed as cAMP accumulation after 20 mins by scintillation proximity assay relative to isoproterenol. The series is classed as functional, cell-based. In a few lines:
(§2)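 Whole-cell functional assay in transfected CHO cells expressing the human receptor, read as stimulated cAMP accumulation. Values are reported as the geometric mean ± standard deviation, with the number of runs (n) given.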
Target sequence in this assay (P07550 whole entry, looked up): as the sequence (P07550 whole entry) above

In series [11] the test system is Rattus norvegicus. In words: Antiobesity activity in Long-Evans rat assessed as increase in lipid utilization at 10 mg/kg, po measured after 4 hrs by indirect calorimetry analysis relative to control. Also on record: dose 10 mg/kg. The series is classed as functional, organism-based. The method, boiled down:
as §1

Series [12] relates to Rattus norvegicus. In words: Antiobesity activity in Long-Evans rat assessed as decrease in respiratory quotient at 3 to 10 mg/kg, po measured after 4 hrs by indirect calorimetry analysis relative to control. The series is classed as functional, organism-based. The method, boiled down:
as §1

Series [13] deals with Rattus norvegicus. In words: Antiobesity activity in po dosed Long-Evans rat assessed as increase in lipid utilization measured after 4 hrs by indirect calorimetry analysis relative to control. The series is classed as functional, organism-based. In a few lines:
as §1

Series [14] has as its target T3, Beta-1 adrenergic receptor. In words: Agonist activity at human adrenergic beta1 receptor expressed in DHB-11 CHO cells assessed as cAMP accumulation after 20 mins by scintillation proximity assay relative to isoproterenol. It is filed as functional, cell-based. The method, boiled down: as §2
Target sequence in this assay (P08588 whole entry, looked up): as the sequence (P08588 whole entry) above
Series [15] is filed under the species Homo sapiens. In words: Inhibition of sibutramine-induced increase in systolic blood pressure in human at 30 to 300 mg. The series is classed as functional, Artery.
A short description of series [16]: Elimination half life in healthy human at 60 mg. The series is classed as ADME, organism-based. The note with it: in vivo, read-out: beta t1/2 (converted). In a few lines: (§3)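 Healthy human volunteers were dosed and plasma concentrations followed over time. Tmax was taken from the plasma profile, and terminal elimination half-life was estimated after a 60-mg dose.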

Series [17] is filed under the species Homo sapiens. The series can be described thus: Inhibition of sibutramine-induced increase in heart rate in human at 30 to 300 mg. The series is classed as functional.
Series [18] in a line: Tmax in healthy human plasma. It is filed as ADME, organism-based. The method, boiled down: as §3
The species named for series [19] is Homo sapiens. The series can be described thus: Inhibition of sibutramine-induced increase in diastolic blood pressure in human at 30 to 300 mg. It is filed as functional, Artery.

SMILES strings stand for the structures. Activity calls are given as the source filed them. The calls are words filed in the database; no cut-off is given here.

Beta-3 adrenergic receptor (Rattus norvegicus), sequence (P26255 whole entry): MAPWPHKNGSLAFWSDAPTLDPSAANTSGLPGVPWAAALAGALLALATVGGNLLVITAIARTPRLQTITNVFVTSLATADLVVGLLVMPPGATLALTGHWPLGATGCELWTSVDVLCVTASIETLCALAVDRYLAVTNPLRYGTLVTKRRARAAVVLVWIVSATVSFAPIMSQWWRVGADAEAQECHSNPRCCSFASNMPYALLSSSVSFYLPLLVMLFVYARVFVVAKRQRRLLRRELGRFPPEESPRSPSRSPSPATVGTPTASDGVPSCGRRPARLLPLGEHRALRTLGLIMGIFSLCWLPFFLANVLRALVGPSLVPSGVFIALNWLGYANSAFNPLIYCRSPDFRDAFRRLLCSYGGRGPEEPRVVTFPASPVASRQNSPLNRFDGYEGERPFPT
Beta-3 adrenergic receptor (Rattus norvegicus, UniProt P26255), sequence (P26255 whole entry): as above

As for `CC(C)(Cc1ccc(Oc2ccc(C(N)=O)cn2)cc1)NC[C@H](O)COc1cccc2[nH]c3ccccc3c12` [listing 1 of 3 here], the EC50 in [1] was 5 nM; in series [2], 2.4 nM; in series [3], over 3160 nM; in series [4] it was over 3160 nM.
For `CC(C)(Cc1ccc(Oc2ccc(C(N)=O)cn2)cc1)NC[C@H](O)COc1cccc2[nH]c3ccccc3c12` [listing 2 of 3 here], the Ki turned out to be 0.023 nM in [5] and 0.012 nM in series [6].
Turning to `CC(C)(Cc1ccc(Oc2ccc(C(N)=O)cn2)cc1)NC[C@H](O)COc1cccc2[nH]c3ccccc3c12` [listing 3 of 3 here], the Emax in series [7] is 73.8%; in [8] it was 55.5%; in [10], under 10%; in [14] it was under 10%. Besides, the Activity result in the series with Rattus norvegicus [9] and with Rattus norvegicus [13] was “Dose-dependent effect” each time. The result in the series on Rattus norvegicus [11] and in the series on Rattus norvegicus [12] was Active.
Consider `CC(C)(Cc1ccc(Oc2ccc(C(N)=O)cn2)cc1)NC[C@H](O)COc1cccc2[nH]c3ccccc3c12` [LY377604], for which the Activity turned out to be 5.5 mmHg in the series listed under Homo sapiens [15], 10.5 bpm in the series listed under Homo sapiens [17] and 4.2 mmHg in the series filed under Homo sapiens [19]. For the same molecule, in series [16], the half-life is 9 h. In addition, the Tmax in series [18] came to 2 h.
